In brackets after ≈: the same amount, converted by molar mass. Activity calls are given as the source filed them. The rule behind the calls is not given here.
Columns and labels:
Type in all cases: functional
[1] = Antioxidant activity assessed as scavenging of DPPH at 160 uM after 30 mins by spectrophotometry
U-251 = test: Growth inhibition of human U251 cells after 48 hrs by sulforhodamine B assay; conditions: U-251, 48 h
[2] = Growth inhibition of human NCI-ADR-RES cells after 48 hrs by sulforhodamine B assay
786-0 = test: Growth inhibition of human 786-0 cells after 48 hrs by sulforhodamine B assay; conditions: 786-0, 48 h
NCI-H460 = test: Growth inhibition of human NCI-H460 cells after 48 hrs by sulforhodamine B assay; conditions: NCI-H460, 48 h
PC-3 = test: Growth inhibition of human PC3 cells after 48 hrs by sulforhodamine B assay; conditions: PC-3, 48 h
OVCAR-3 = test: Growth inhibition of human OVCAR3 cells after 48 hrs by sulforhodamine B assay; conditions: OVCAR-3, 48 h
HT-29 = test: Growth inhibition of human HT-29 cells after 48 hrs by sulforhodamine B assay; conditions: HT-29, 48 h
[3] = Antioxidant activity assessed as concentration required for 50% DPPH scavenging activity after 30 mins by spectrophotometry
[4] = Antioxidant activity assessed as scavenging of DPPH at 20.3 uM after 1 min by spectrophotometry relative to resveratrol
[5] = Antioxidant activity assessed as scavenging of DPPH at 20.3 uM up to 10 mins by spectrophotometry
How it was run: (§1)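 Kinetic run: reaction medium with 10 nmol DPPH radicals in ethanol and compound at the stated concentration, DPPH scavenging followed over time up to 10 min. Three independent experiments, each in triplicate.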

[6] = Antioxidant activity assessed as concentration required to scavenge 50% superoxide anions after 10 mins by spectrophotometry
[7] = Antioxidant activity assessed as concentration required for 50% DPPH scavenging activity after 30 mins by spectrophotometry relative to monastrol
[8] = Antioxidant activity assessed as scavenging of DPPH at 29.7 uM up to 10 mins by spectrophotometry; how it was run: as §1
[9] = Antioxidant activity assessed as scavenging of DPPH at 34.4 uM up to 10 mins by spectrophotometry; how it was run: as §1
[10] = Antioxidant activity assessed as scavenging of superoxide anions after 10 mins by spectrophotometry
How it was run: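 Superoxide generated photochemically in 50 mM phosphate buffer pH 7.8 with 13 mM L-methionine, 75 μM nitroblue tetrazolium, 100 μM EDTA, 2 μM riboflavin. Compound at 0–200 μM (12.5–200 μM tested), fluorescent light 10 min at 25 °C; dark-kept mixtures as controls; read at 575 nm. Triplicates in three independent experiments.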

[11] = Antioxidant activity assessed as scavenging of DPPH at 24.2 uM up to 10 mins by spectrophotometry; how it was run: as §1

Row | SMILES | GI50 (U-251) [µg/mL] | GI50 (786-0) [µg/mL] | GI50 (NCI-H460) [µg/mL] | GI50 (PC-3) [µg/mL] | GI50 (OVCAR-3) [µg/mL] | GI50 (HT-29) [µg/mL] | IC50 [3] [µM] | Activity [1] | GI50 [2] [µg/mL] | fold change (FC) [4] | Activity [5] [pmol] | Activity [6] [µM] | fold change (FC) [7] | Activity [8] [pmol] | Activity [9] | Activity [10] | Activity [11] [pmol]
1 | CCOC(=O)C1=C(C)NC(=O)NC1C1CCCCC1 (centres undefined) | 142 (≈ 533 µM) | > 250 | > 250 | > 250 | > 250 | > 250 |  | inactive | > 250 |  |  |  |  |  |  |  | 
2 | CCOC(=O)C1=C(C)NC(=O)NC1c1ccc2c(c1)OCO2 (centres undefined) | 34.9 (≈ 115 µM) | 26.3 (≈ 86.4 µM) | 48.9 (≈ 161 µM) | 83.1 (≈ 273 µM) | 32.4 (≈ 106 µM) | 29.9 (≈ 98.3 µM) |  | inactive | 15.5 (≈ 50.9 µM) |  |  |  |  |  |  |  | 
3 | CCOC(=O)C1=C(C)NC(=O)NC1c1ccc(O)c(O)c1 (centres undefined) | 0.25 (≈ 0.855 µM) | 20.7 (≈ 70.8 µM) | 34 (≈ 116 µM) | 18.2 (≈ 62.3 µM) | 1.6 (≈ 5.47 µM) | 37.8 (≈ 129 µM) | 20.3 | Active | 2.1 (≈ 7.18 µM) | 2 | 488 | 33 | 37 |  |  |  | 
4 | CCOC(=O)C1=C(C)NC(=O)NC1c1ccc(O)cc1 (centres undefined) | 4.2 (≈ 15.2 µM) | 25.8 (≈ 93.4 µM) | 40.6 (≈ 147 µM) | 136 (≈ 492 µM) | 27.3 (≈ 98.8 µM) | 28.7 (≈ 104 µM) |  | inactive | 3.2 (≈ 11.6 µM) |  |  |  |  |  |  |  | 
5 | Oc1ccc(/C=C/c2cc(O)cc(O)c2)cc1 |  |  |  |  |  |  |  | Active |  |  |  | 121 |  |  | Active | Dose-dependent effect | 
6 | CCCC1NC(=S)NC(C)=C1C(=O)OCC (centres undefined) | 29.2 (≈ 120 µM) | 27.7 (≈ 114 µM) | 22.5 (≈ 92.8 µM) | 42.4 (≈ 175 µM) | 38.1 (≈ 157 µM) | 50.4 (≈ 208 µM) |  | inactive | 40.3 (≈ 166 µM) |  |  |  |  |  |  |  | 
7 | CCOC(=O)C1=C(C)NC(=S)NC1C1CCCCC1 (centres undefined) | 25.2 (≈ 89.2 µM) | 4.2 (≈ 14.9 µM) | 3.5 (≈ 12.4 µM) | 0.46 (≈ 1.63 µM) | 2.2 (≈ 7.79 µM) | 25.2 (≈ 89.2 µM) |  | inactive | 24.1 (≈ 85.3 µM) |  |  |  |  |  |  |  | 
8 | CCOC(=O)C1=C(C)NC(=S)NC1c1cc(OC)c(O)c(OC)c1 (centres undefined) | 0.77 (≈ 2.18 µM) | 13.4 (≈ 38 µM) | 65.6 (≈ 186 µM) | 19 (≈ 53.9 µM) | 1.9 (≈ 5.39 µM) | 28.2 (≈ 80 µM) | 24.2 | Active | 25 (≈ 70.9 µM) |  |  | 78 | 37 |  |  |  | 370
9 | COc1cccc2c1C(=O)c1c(O)c3c(c(O)c1C2=O)C[C@@](O)(C(=O)CO)C[C@@H]3O[C@H]1C[C@H](N)[C@H](O)[C@H](C)O1 [DOXORUBICIN] | 0.068 (≈ 0.125 µM) | 0.18 (≈ 0.331 µM) | < 0.025 | 0.24 (≈ 0.442 µM) | 0.27 (≈ 0.497 µM) | 0.27 (≈ 0.497 µM) |  |  | 0.14 (≈ 0.258 µM) |  |  |  |  |  |  |  | 
10 | CCOC(=O)C1=C(C)NC(=O)NC1c1cccc(O)c1 (centres undefined) | 5.1 (≈ 18.5 µM) | 26.3 (≈ 95.2 µM) | 42 (≈ 152 µM) | 34.7 (≈ 126 µM) | 6 (≈ 21.7 µM) | 27.1 (≈ 98.1 µM) |  | inactive | 11.7 (≈ 42.3 µM) |  |  |  |  |  |  |  | 
11 | CCOC(=O)C1=C(C)NC(=S)NC1c1ccc2c(c1)OCO2 (centres undefined) | 25.9 (≈ 80.8 µM) | 27 (≈ 84.3 µM) | 27 (≈ 84.3 µM) | 13.4 (≈ 41.8 µM) | 55.3 (≈ 173 µM) | 31.4 (≈ 98 µM) |  | inactive | 57.1 (≈ 178 µM) |  |  |  |  |  |  |  | 
12 | CCOC(=O)C1=C(C)NC(=O)NC1c1ccc(O)c(OC)c1 (centres undefined) | 4.5 (≈ 14.7 µM) | 17.5 (≈ 57.1 µM) | 126 (≈ 410 µM) | 46.3 (≈ 151 µM) | 1.7 (≈ 5.55 µM) | 28.1 (≈ 91.7 µM) | 105 | 65% | 0.25 (≈ 0.816 µM) |  |  |  |  |  |  |  | 
13 | CCOC(=O)C1=C(C)NC(=O)NC1c1ccc(OC)cc1 (centres undefined) | 11.6 (≈ 40 µM) | 24.8 (≈ 85.4 µM) | > 250 | 26.5 (≈ 91.3 µM) | 8 (≈ 27.6 µM) | 28.3 (≈ 97.5 µM) |  | inactive | 5.7 (≈ 19.6 µM) |  |  |  |  |  |  |  | 
14 | CCOC(=O)C1=C(C)NC(=O)NC1c1ccccc1 (centres undefined) | > 250 | > 250 | 28.9 (≈ 111 µM) | > 250 | > 250 | > 250 |  | inactive | > 250 |  |  |  |  |  |  |  | 

The next lines start with results.

Row | GI50 (U-251) [µg/mL] | GI50 (786-0) [µg/mL] | GI50 (NCI-H460) [µg/mL] | GI50 (PC-3) [µg/mL] | GI50 (OVCAR-3) [µg/mL] | GI50 (HT-29) [µg/mL] | IC50 [3] [µM] | SMILES | Activity [1] | GI50 [2] [µg/mL] | fold change (FC) [4] | Activity [5] [pmol] | Activity [6] [µM] | fold change (FC) [7] | Activity [8] [pmol] | Activity [9] | Activity [10] | Activity [11] [pmol]
15 | 28.3 (≈ 96.1 µM) | 24.5 (≈ 83.2 µM) | 14.2 (≈ 48.2 µM) | 1.7 (≈ 5.78 µM) | 24.7 (≈ 83.9 µM) | 26.5 (≈ 90 µM) |  | CCOC(=O)C1=C(C)NC(=S)NC1c1ccc(F)cc1 (centres undefined) | inactive | 26.1 (≈ 88.7 µM) |  |  |  |  |  |  |  | 
16 | 26.5 (≈ 85.9 µM) | 28.3 (≈ 91.8 µM) | 31.7 (≈ 103 µM) | 25 (≈ 81.1 µM) | 25 (≈ 81.1 µM) | 22.7 (≈ 73.6 µM) | 29.7 | CCOC(=O)C1=C(C)NC(=S)NC1c1ccc(O)c(O)c1 (centres undefined) | Active | 24.3 (≈ 78.8 µM) |  |  |  | 37 | 413 |  |  | 
17 | 23.5 (≈ 84.4 µM) | 24.7 (≈ 88.8 µM) | 28.1 (≈ 101 µM) | 3.1 (≈ 11.1 µM) | 27.1 (≈ 97.4 µM) | 25.3 (≈ 90.9 µM) |  | CCOC(=O)C1=C(C)NC(=O)NC1c1ccc(F)cc1 (centres undefined) | inactive | 3.6 (≈ 12.9 µM) |  |  |  |  |  |  |  | 
18 | 88.3 (≈ 274 µM) | 30 (≈ 93.1 µM) | 180 (≈ 560 µM) | 72.6 (≈ 225 µM) | 11 (≈ 34.1 µM) | 34.9 (≈ 108 µM) | 104 | CCOC(=O)C1=C(C)NC(=S)NC1c1ccc(O)c(OC)c1 (centres undefined) | 65% | 59.7 (≈ 185 µM) |  |  |  |  |  |  |  | 
19 | 6 (≈ 18.6 µM) | 5.3 (≈ 16.4 µM) | 21.6 (≈ 67 µM) | 23.6 (≈ 73.2 µM) | 8.5 (≈ 26.4 µM) | 17.2 (≈ 53.3 µM) |  | CCOC(=O)C1=C(C)NC(=S)NC1c1ccc(SC)cc1 (centres undefined) | inactive | 35.7 (≈ 111 µM) |  |  |  |  |  |  |  | 
20 | 29 (≈ 94.7 µM) | 25.9 (≈ 84.5 µM) | 31.4 (≈ 102 µM) | 5.5 (≈ 18 µM) | 0.99 (≈ 3.23 µM) | 30.6 (≈ 99.9 µM) |  | CCOC(=O)C1=C(C)NC(=S)NC1c1ccc(OC)cc1 (centres undefined) | inactive | 3.2 (≈ 10.4 µM) |  |  |  |  |  |  |  | 
21 | 77.2 (≈ 264 µM) | 27.5 (≈ 94.1 µM) | > 250 | 47.6 (≈ 163 µM) | 37.7 (≈ 129 µM) | > 250 |  | CCOC(=O)C1=C(C)NC(=S)NC1c1ccc(O)cc1 (centres undefined) | inactive | 83.6 (≈ 286 µM) |  |  |  |  |  |  |  | 
22 | 24 (≈ 82.1 µM) | 4 (≈ 13.7 µM) | 10.6 (≈ 36.3 µM) | 5.6 (≈ 19.2 µM) | 14.4 (≈ 49.3 µM) | 29.6 (≈ 101 µM) |  | CCOC(=O)C1=C(C)NC(=S)N[C@H]1c1cccc(O)c1 [S-MENASTROL] | inactive | 22.2 (≈ 75.9 µM) |  |  |  |  |  |  |  | 
23 | 8 (≈ 26.1 µM) | 2.5 (≈ 8.16 µM) | 3.6 (≈ 11.7 µM) | 9.5 (≈ 31 µM) | 10 (≈ 32.6 µM) | 10.2 (≈ 33.3 µM) |  | CCOC(=O)C1=C(C)NC(=O)NC1c1ccc(SC)cc1 (centres undefined) | inactive | 2.7 (≈ 8.81 µM) |  |  |  |  |  |  |  | 
24 | 26.6 (≈ 96.3 µM) | 27.7 (≈ 100 µM) | 28 (≈ 101 µM) | 42.2 (≈ 153 µM) | 27.7 (≈ 100 µM) | 29.8 (≈ 108 µM) |  | CCOC(=O)C1=C(C)NC(=S)NC1c1ccccc1 (centres undefined) | inactive | 27.4 (≈ 99.1 µM) |  |  |  |  |  |  |  | 
25 | 28.1 (≈ 91.7 µM) | 24.9 (≈ 81.3 µM) | 29.2 (≈ 95.3 µM) | 10.2 (≈ 33.3 µM) | 1.3 (≈ 4.24 µM) | 28.3 (≈ 92.4 µM) |  | CCOC(=O)C1=C(C)NC(=S)NC1c1cccc(OC)c1 (centres undefined) | inactive | 25.6 (≈ 83.6 µM) |  |  |  |  |  |  |  | 
